From ChEMBL document CHEMBL4616638, “Inhibition of HIV-1 RT activity by a new series of 3-(1,3,4-thiadiazol-2-yl)thiazolidin-4-one derivatives” (Bioorg Med Chem, 2020) come the findings set out here.

Series [1] in a line: Cytotoxicity against human MT4 cells assessed as reduction in cell viability after 5 days by MTT assay. It is filed as cell-based. The method, boiled down: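 Mock-infected MT-4 cells (6 × 10^5 cells/ml) run alongside infected wells, receiving serial 5-fold compound dilutions in triplicate. After 5 days, MTT formazan read at 540 and 690 nm, median of three wells. CC50 is the concentration lowering OD540 of mock-infected control by 50%.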
(In general: Tetrazolium assays rely on reduction of a dye to a coloured formazan, in cell work by metabolically active cells.)

A short description of series [2]: Selectivity index, ratio of CC50 for human MT4 cells to EC50 for antiviral activity againstHIV1 infected in human MT4 cells. The class given is toxicity, cell-based. As to conditions: read-out: Ratio CC50/EC50. The method, boiled down:
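Ratio CC50/EC50, both from the same 5-day MTT run in MT-4 cells, mock-infected versus HIV-infected (100–300 CCID50) wells.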

For series [3], the system named is Human immunodeficiency virus 1. Kind of series: Antiviral activity against HIV1 infected in human MT4 cells assessed as reduction in virus-induced cytopathic effect after 5 days by MTT assay. The class given is functional, organism-based. As to conditions: Human immunodeficiency virus 1, MT4, 120 h. The method, boiled down: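 HIV stock at 100–300 CCID50 added to MT-4 cells (6 × 10^5 cells/ml after centrifugation of exponentially growing cells), compounds as serial 5-fold dilutions in triplicate wells. After 5 days, viability read by MTT reduction at 540 and 690 nm, median of three wells. EC50 taken as concentration reducing virus-induced cytopathic effect by 50%.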
In general terms: Protection from cytopathic effect is a common read-out in antiviral testing.

Series [4] addresses Human immunodeficiency virus type 1 reverse transcriptase (Human immunodeficiency virus 1, UniProt Q72547). Nature of the series: Inhibition of wild type recombinant HIV1 reverse transcriptase p66/p51 using poly(rA)/oligo(dT)16 as template/primer measured after 40 mins by picogreen dye-based spectrofluorometric method.

Bounds are passed on as bounds.

Regarding `O=C1CSC(c2ccc(Cl)cc2)N1c1n[nH]c(=S)s1` (stereo unspecified), in series [1], the CC50 at 120 h is 195 µM. Further, the selectivity ratio in series [2] was below 1. Besides, in series [3], the EC50 is above 195 µM. Further, the IC50 in series [4] is above 363 µM.

As to `CS(=O)(=O)c1ccc(NC(=O)CSc2nnc(N3C(=O)CSC3c3ccc(Cl)cc3)s2)cc1` (stereo unspecified), the CC50 at 120 h in series [1] was 116 µM. Further, in series [2], the selectivity ratio is below 1. Besides, the EC50 in series [3] is above 116 µM. In series [4], the IC50 worked out at 39.4 µM.

Take `NS(=O)(=O)c1ccc(NC(=O)CSc2nnc(N3C(=O)CSC3c3ccccc3Cl)s2)cc1` (stereo unspecified): the CC50 at 120 h in series [1] is at least 18.8 µM. Moreover, in series [3], the EC50 is above 18.8 µM. In addition, the IC50 in series [4] stood at 21.8 µM.

Consider `NS(=O)(=O)c1ccc(NC(=O)CSc2nnc(N3C(=O)CSC3c3ccc(Cl)cc3)s2)cc1` (stereo unspecified), for which the CC50 at 120 h in series [1] is at least 222 µM. Moreover, the EC50 in series [3] was at least 225 µM. Besides, the IC50 in series [4] came out at 72 µM.

As for `CS(=O)(=O)c1ccc(NC(=O)CSc2nnc(N3C(=O)CSC3c3cccc(Cl)c3)s2)cc1` (stereo unspecified), the CC50 at 120 h in series [1] is 113 µM. In series [2], the selectivity ratio is below 1. The 50% effective concentration (EC50) in series [3] is above 113 µM. In series [4], the IC50 worked out at 15.8 µM.

On to `O=C1CSC(c2cccc(Cl)c2)N1c1nnc(S)s1` (stereo unspecified), for which, in series [1], the CC50 at 120 h is 238 µM. For the same molecule, the selectivity ratio in series [2] is below 1. Further, in series [3], the EC50 was above 238 µM. Also, the concentration for half-maximal inhibition (IC50) in series [4] was above 100 µM.

As for `O=C1CSC(c2ccccc2)N1c1nnc(S)s1` (stereo unspecified), the CC50 at 120 h in series [1] was above 423 µM. Also, the selectivity ratio in series [2] is 13. Moreover, the EC50 in series [3] came to 32 µM. In addition, in series [4], the concentration for half-maximal inhibition (IC50) was above 100 µM.

Consider `CS(=O)(=O)c1ccc(NC(=O)CSc2nnc(N3C(=O)CSC3c3ccccc3)s2)cc1` (stereo unspecified), for which, in series [1], the CC50 at 120 h was 130 µM. Further, the selectivity ratio in series [2] is below 1. In addition, in series [3], the EC50 was above 130 µM. In addition, the IC50 in series [4] worked out at 40.6 µM.

In the case of `NS(=O)(=O)c1ccc(NC(=O)CSc2nnc(N3C(=O)CSC3c3cccc(Cl)c3)s2)cc1` (stereo unspecified), in series [1], the CC50 at 120 h was 118 µM. In addition, the selectivity ratio in series [2] was below 1. Moreover, the 50% effective concentration (EC50) in series [3] was above 118 µM. Besides, the IC50 in series [4] worked out at 19.2 µM.

For the molecule `CS(=O)(=O)c1ccc(NC(=O)CSc2nnc(N3C(=O)CSC3c3ccccc3Cl)s2)cc1` (stereo unspecified), in series [1], the CC50 at 120 h is at least 173 µM. In addition, the concentration giving a half-maximal response (EC50) in series [3] is at least 173 µM. Further, the IC50 in series [4] turned out to be 11.8 µM.

On to `NS(=O)(=O)c1ccc(NC(=O)CSc2nnc(N3C(=O)CSC3c3ccccc3)s2)cc1` (stereo unspecified), for which the CC50 at 120 h in series [1] stood at 99.2 µM. The selectivity ratio in series [2] is below 1. Moreover, in series [3], the EC50 was above 99.2 µM. In addition, in series [4], the IC50 was determined as 30.6 µM.

On to `O=C1CSC(c2ccccc2Cl)N1c1nnc(S)s1` (stereo unspecified), for which, in series [1], the CC50 at 120 h amounted to 200 µM. Also, the selectivity ratio in series [2] is below 1. Also, the EC50 in series [3] was above 200 µM. The IC50 in series [4] was above 100 µM.

As for `Cc1ccnc2c1NC(=O)c1cccnc1N2C1CC1` [NEVIRAPINE], the CC50 at 120 h in series [1] is above 15 µM.

For orientation: CC50 means the concentration that lowers cell viability or growth by half. In general, EC50 refers to the concentration at which the effect is half-maximal. By IC50 is commonly meant the midpoint of a concentration-inhibition curve.
